Laboratory results taken from PMC13570607 (European journal of medicinal chemistry, 2025).

Tests used:
TG2 = target: T1, TG2 (Homo sapiens, UniProt P21980); assay: TG2 transamidase activity in protein lysates of treated SKOV3 cells; type: cell-based
T1 sequence (P21980 1-687): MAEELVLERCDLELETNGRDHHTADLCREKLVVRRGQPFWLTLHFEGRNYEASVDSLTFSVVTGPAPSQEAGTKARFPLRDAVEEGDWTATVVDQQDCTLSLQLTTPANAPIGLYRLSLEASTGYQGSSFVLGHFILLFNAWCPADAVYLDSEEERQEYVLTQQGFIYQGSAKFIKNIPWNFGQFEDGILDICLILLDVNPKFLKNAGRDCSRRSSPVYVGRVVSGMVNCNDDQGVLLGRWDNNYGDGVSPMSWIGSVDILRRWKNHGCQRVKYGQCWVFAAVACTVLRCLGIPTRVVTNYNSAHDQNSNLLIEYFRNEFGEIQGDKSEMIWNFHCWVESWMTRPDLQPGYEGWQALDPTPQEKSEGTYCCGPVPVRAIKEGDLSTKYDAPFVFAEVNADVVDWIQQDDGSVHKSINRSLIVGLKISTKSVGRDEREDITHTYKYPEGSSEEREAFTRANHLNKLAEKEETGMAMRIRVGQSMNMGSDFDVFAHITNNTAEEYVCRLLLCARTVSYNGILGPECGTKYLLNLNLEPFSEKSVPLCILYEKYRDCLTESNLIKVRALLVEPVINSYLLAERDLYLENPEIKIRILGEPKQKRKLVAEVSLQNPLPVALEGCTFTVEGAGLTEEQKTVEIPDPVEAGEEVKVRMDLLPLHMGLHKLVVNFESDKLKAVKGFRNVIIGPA
Procedure, shortened: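 SKOV3 cells were treated with 10 μM test compound for 24 h, and lysates were assayed in a colorimetric transamidase kit. Controls were a reference TG2 inhibitor at 20 μM, VHL ligand at 10 μM, 50 mM EDTA, and lysates of TG2-knockdown or control-shRNA cells. Lysates were incubated with assay mixture for 30 min at 37 °C, then washed, including a 0.1 M NaOH wash. Detection used streptavidin-HRP (1:2000, 15 min, 37 °C), then HRP substrate for 5 min, stopped, and read at 450 nm.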

[1] = Parallel Artificial Membrane Permeability Assay; type: in vitro ADME; settings: 5 μM; 37 °C; 5 h
Procedure, shortened: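 Passive permeability was measured on a pre-coated PAMPA plate. The donor (bottom) side held 0.02% BSA in PBS with compound added from DMSO solution. The receiver (top) side held 0.4% BSA in PBS. After 5 h at 37 °C, receiver samples were quantified by LC/MS/MS.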

Kinetic solubility = type: physicochemical; settings: PBS pH 7.4; room temp 24 h
Procedure, shortened: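 A 10 mM DMSO stock was diluted 1 μL into 99 μL PBS pH 7.4. It was held at room temperature for 24 h, filtered, and quantified by LC/MS/MS.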

Equilibrium solubility = type: physicochemical; settings: PBS pH 7.4; 24 h
Procedure, shortened: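 About 1-2 mg of dry compound was added to 1 mL PBS pH 7.4 in a test tube. The mixture was inverted for 24 h, then filtered, and the filtrate was quantified by LC/MS/MS.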

[2] = Hepatic microsomal stability; type: in vitro ADME; settings: mouse liver microsomes 1 mg/mL; 1 μM compound; NADPH
Procedure, shortened: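 Incubation buffer was 100 mM potassium phosphate, pH 7.4. The reaction was started with NADPH (1 mM final). Aliquots taken at 0, 5, 10, 20, 40 and 60 min were quenched in acetonitrile (5x v:v), filtered and analysed by LC-MS/MS. Data were log-transformed to give half-life and intrinsic clearance.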

SMILES: Cc1ncsc1-c1ccc(CNC(=O)[C@@H]2C[C@@H](O)CN2C(=O)[C@@H](N)C(C)(C)C)cc1 [VHL ligand 1]
- TG2 enzymatic (transamidase) activity (TG2; 10 μM, 24 hours): no effect on transamidating activity

SMILES: Cc1cc(N(C)C)nc(Nc2ccc(NC(=O)Cc3ccccc3)cc2)n1 [MT4]
- PAMPA Permeability [1]: 2.60 10^−6 cm*s^−1
- TG2 enzymatic (transamidase) activity (TG2; 20 μM): no effect on transamidating activity
- Kinetic Solubility (Kinetic solubility): 54.96 µM
- Equilibrium Solubility (Equilibrium solubility): 0.76 µM
- Microsomal Stability Clint [2]: 46 µL/min/mg
- Microsomal Stability T1/2 [2]: 15.2 min
